Test results taken from ChEMBL document CHEMBL1139299, “Facilitated phospholipid translocation in vesicles and nucleated cells using synthetic small molecule scramblases” (Bioorg Med Chem, 2009).

Experiments:
Assay type in all cases: functional
LNCaP = experiment: Cytotoxicity against human LNCAP cells by MTT assay; conditions: read-out: LD50 (the source's name)
How it was run: (§1)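 Cells (Jurkat and LNCaP grown in RPMI with 10% FBS) were seeded at ≥5 × 10^4 cells/mL, dosed from DMSO stock for 24 h, then given fresh medium plus MTT (Jurkat pelleted first). After 4 h, SDS in 0.01 M HCl was added for 18 h at 37°C. A570 was read. % living cells was calculated against a no-cell blank and a DMSO-only control, and LD50 was reported.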

PC-3 [1] = experiment: Cytotoxicity against human PC3 cells by MTT assay; conditions: read-out: LD50 (the source's name)
How it was run: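 PC3 cells grown in Ham's F-12K with 10% FBS were seeded at ≥5 × 10^4 cells/mL, dosed from DMSO stock for 24 h, then given fresh growth medium plus MTT for 4 h. SDS in 0.01 M HCl was added for 18 h at 37°C, 5% CO2. A570 was read. % living cells was calculated against a no-cell blank and a DMSO-only control, and LD50 was reported.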

Jurkat = experiment: Cytotoxicity against human Jurkat cells by MTT assay; conditions: read-out: LD50 (the source's name); how it was run: as §1
PC-3 [2] = experiment: Induction of endogenous phospholipidserine distribution in human PC3 cells at 100 uM by Annexin-V-FITC
How it was run: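 PC3 cells detached with trypsin at 90% confluency and resuspended in TES buffer (5 mM TES, 100 mM NaCl, pH 7.4) at 1 × 10^5 cells/mL. Scramblase added from DMSO stock, 100 μM final, 2 h at 37°C, 5% CO2. Pelleted, resuspended in binding buffer, stained 15 min at 37°C with Annexin V-FITC plus 7AAD (500 ng/mL) to exclude necrotic cells. Annexin-positive fraction read by flow cytometry; three independent experiments.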

Cc1ccc(S(=O)(=O)NCCN(CCNC(=O)Nc2ccc(C#N)cc2)CCNS(=O)(=O)c2ccc(C)cc2)cc1
CC50 (LNCaP): > 100 µM
CC50 (PC-3 [1]): > 100 µM
CC50 (Jurkat): > 100 µM

Cc1ccc(S(=O)(=O)NCCN(CCNC(=O)Nc2ccc(C(C)(C)C)cc2)CCNS(=O)(=O)c2ccc(C)cc2)cc1
CC50 (LNCaP): > 100 µM
CC50 (PC-3 [1]): > 100 µM
CC50 (Jurkat): > 100 µM

Cc1ccc(S(=O)(=O)NCCN(CCNC(=O)Nc2ccc(C(F)(F)F)cc2)CCNS(=O)(=O)c2ccc(C)cc2)cc1
CC50 (LNCaP): > 100 µM
CC50 (PC-3 [1]): > 100 µM
CC50 (Jurkat): > 100 µM

CC(=O)c1ccc(NC(=O)NCCN(CCNS(=O)(=O)c2ccc(C)cc2)CCNS(=O)(=O)c2ccc(C)cc2)cc1
CC50 (LNCaP): > 100 µM
CC50 (PC-3 [1]): > 100 µM
CC50 (Jurkat): > 100 µM

Cc1ccc(S(=O)(=O)NCCN(CCNC(=O)Nc2ccc(Cl)cc2)CCNS(=O)(=O)c2ccc(C)cc2)cc1
CC50 (LNCaP): > 100 µM
CC50 (PC-3 [1]): > 100 µM
CC50 (Jurkat): > 100 µM

Cc1ccc(S(=O)(=O)NCCN(CCNCc2ccccc2)CCNS(=O)(=O)c2ccc(C)cc2)cc1
CC50 (LNCaP): 40 µM
CC50 (PC-3 [1]): 25 µM
CC50 (Jurkat): 25 µM

Cc1ccc(S(=O)(=O)NCCN(CCNC(=O)Nc2ccc(C(C)C)cc2)CCNS(=O)(=O)c2ccc(C)cc2)cc1
CC50 (LNCaP): > 100 µM
CC50 (PC-3 [1]): > 100 µM
CC50 (Jurkat): > 100 µM
Activity (PC-3 [2]): < 5%

Cc1ccc(S(=O)(=O)NCCN(CCNC(=O)Nc2ccc(Oc3ccccc3)cc2)CCNS(=O)(=O)c2ccc(C)cc2)cc1
CC50 (LNCaP): > 100 µM
CC50 (PC-3 [1]): > 100 µM
CC50 (Jurkat): > 100 µM

Cc1ccc(S(=O)(=O)NCCN(CCNC(=O)Nc2ccc(Br)cc2)CCNS(=O)(=O)c2ccc(C)cc2)cc1
CC50 (LNCaP): > 100 µM
CC50 (PC-3 [1]): > 100 µM
CC50 (Jurkat): > 100 µM

COc1ccc(NC(=O)NCCN(CCNS(=O)(=O)c2ccc(C)cc2)CCNS(=O)(=O)c2ccc(C)cc2)cc1
CC50 (LNCaP): > 100 µM
CC50 (PC-3 [1]): > 100 µM
CC50 (Jurkat): > 100 µM

Cc1ccc(S(=O)(=O)NCCN(CCNC(=O)Nc2ccc(OC(F)(F)F)cc2)CCNS(=O)(=O)c2ccc(C)cc2)cc1
CC50 (LNCaP): > 100 µM
CC50 (PC-3 [1]): > 100 µM
CC50 (Jurkat): > 100 µM

Cc1ccc(S(=O)(=O)NCCN(CCNC(=O)Nc2ccccc2)CCNS(=O)(=O)c2ccc(C)cc2)cc1
CC50 (LNCaP): > 100 µM
CC50 (PC-3 [1]): > 100 µM
CC50 (Jurkat): > 100 µM
Activity (PC-3 [2]): < 5%

Cc1ccc(NC(=O)NCCN(CCNS(=O)(=O)c2ccc(C)cc2)CCNS(=O)(=O)c2ccc(C)cc2)cc1
CC50 (LNCaP): > 100 µM
CC50 (PC-3 [1]): > 100 µM
CC50 (Jurkat): > 100 µM

Cc1ccc(S(=O)(=O)NCCN(CCNC(=S)Nc2ccc(Cl)cc2)CCNS(=O)(=O)c2ccc(C)cc2)cc1
CC50 (LNCaP): 15 µM
CC50 (PC-3 [1]): 25 µM
CC50 (Jurkat): 15 µM

Cc1ccc(S(=O)(=O)NCCN(CCNC(=O)Nc2ccc([N+](=O)[O-])cc2)CCNS(=O)(=O)c2ccc(C)cc2)cc1
CC50 (LNCaP): > 100 µM
CC50 (PC-3 [1]): > 100 µM
CC50 (Jurkat): > 100 µM
Activity (PC-3 [2]): < 5%

Cc1ccc(S(=O)(=O)NCCN(CCNC(=O)[C@H](N)Cc2ccccc2)CCNS(=O)(=O)c2ccc(C)cc2)cc1
CC50 (LNCaP): 40 µM
CC50 (PC-3 [1]): 15 µM
CC50 (Jurkat): 25 µM
